Measurements collected from several papers.
Observed: cell growth or viability

NCCOc1cc(C(=O)Nc2cc(OCCN)c3ccccc3n2)nc(C(=O)Nc2cc(OCCN)c3ccccc3n2)c1 — IC50 (HT-1080; ATP luminescence; 72 h): 600 nM
CC(=O)O[C@H]1C(=O)[C@@]2(C)[C@H]([C@H](OC(=O)c3ccccc3)[C@]3(O)C[C@H](OC(=O)[C@H](O)[C@@H](NC(=O)c4ccccc4)c4ccccc4)C(C)=C1C3(C)C)[C@]1(OC(C)=O)CO[C@@H]1C[C@@H]2O — IC50 (HCC1937; ATP luminescence; 72 h): > 2500 nM
O=C(NCc1ccc(CO)cc1)c1c[nH]c2ccc(Cl)cc12 — IC50 (T24; MTT): 17000 nM
COc1ccc(OC)c(NC(=S)NN=Cc2ccccn2)c1 — IC50 (BHK; SRB; 48 h): 111000 nM
NCCOc1cc(C(=O)Nc2cc(OCCN3CCCC3)c3ccccc3n2)nc(C(=O)Nc2cc(OCCN3CCCC3)c3ccccc3n2)c1 — IC50 (HT-1080; ATP luminescence; 72 h): 200 nM
Cn1ccnc1CNCCNc1ccnc2cc(Cl)ccc12 — IC50 (CHO; MTT): 240000 nM
C#CCOc1cc(C(=O)Nc2cc(OCCCN)c3ccccc3n2)nc(C(=O)Nc2cc(OCCCN)c3ccccc3n2)c1 — IC50 (HT-1080; ATP luminescence; 72 h): 2600 nM
COc1cccc2c1C(=O)c1c(O)c3c(c(O)c1C2=O)C[C@@](O)(C(=O)CO)C[C@@H]3O[C@H]1C[C@H](N)[C@H](O)[C@H](C)O1 — IC50 (A 172; WST-1; 72 h): 40 nM
COc1cc(Nc2nccc(-c3cnn4nc(OC)ccc34)n2)cc(C(F)(F)F)c1 — IC50 (A 172; ATP luminescence): 430 nM
CCN1CCN(c2ccc(Nc3cc(N(C)C(=O)Nc4c(Cl)c(OC)cc(OC)c4Cl)ncn3)cc2)CC1 — IC50 (SNU-16; ATP luminescence; 96 h): 9.31 nM
O=C(Nc1cc(OCCN2CCCC2)c2ccccc2n1)c1cc(OCc2ccc(F)cc2)cc(C(=O)Nc2cc(OCCN3CCCC3)c3ccccc3n2)n1 — IC50 (HT-1080; ATP luminescence; 72 h): 8500 nM
Cc1cc(C)cc(COc2cc3c(cc2OCc2cc(C)cc(C)c2)[C@H]2C[C@](O)(Cc4cn(Cc5ccc(-c6ccccc6)cc5)nn4)C[C@H](C)N2CC3)c1 — IC50 (GES1; MTT; 48 h): 2220 nM
COc1cccc2c1C(=O)c1c(O)c3c(c(O)c1C2=O)C[C@@](O)(C(=O)CO)C[C@@H]3O[C@H]1C[C@H](N)[C@H](O)[C@H](C)O1 — IC50 (BHK; SRB; 48 h): 36400 nM
CN1/C(=N/c2ccc(Cl)cc2)c2cc(C(N)=O)nc3c(N)c(Cl)c(N)c1c23 — IC50 (HCC4017): 22900 nM
C=C(C)C(=O)Nc1ccc(-c2c(-c3ccc(Oc4nccc(C)n4)c(F)c3)c3c(N)ncnc3n2C)cc1 — IC50 (NCI-H716; ATP luminescence; 96 h): 2.09 nM
NCCOc1cc(NC(=O)c2cc(OCc3ccc(F)cc3)cc(C(=O)Nc3cc(OCCN)c4ccccc4n3)n2)nc2ccccc12 — IC50 (HT-1080; ATP luminescence; 72 h): 1600 nM
CCCON(Cc1ccc(C(=O)NO)cc1)C(=O)Nc1ccccc1 — IC50 (SUP-B15; ATP luminescence; 72 h): 6780 nM
O=C1Nc2ccccc2C1=Cc1cc2cc(Cl)ccc2nc1Cl — IC50 (CHO; MTT; 72 h): 38500 nM
Cc1cc(C)cc(COc2cc3c(cc2OCc2cc(C)cc(C)c2)[C@H]2C[C@](O)(Cc4cn(Cc5ccc(S(C)(=O)=O)cc5)nn4)C[C@H](C)N2CC3)c1 — IC50 (GES1; MTT; 48 h): 2050 nM
O=C(Nc1cc(OCCN2CCCC2)c2ccccc2n1)c1cc(Cl)cc(C(=O)Nc2cc(OCCN3CCCC3)c3ccccc3n2)n1 — IC50 (HT-1080; ATP luminescence; 72 h): 3400 nM
CCCCCC/N=C1\c2cc(C(N)=O)nc3c(N)c(Cl)c(N)c(c23)N1C — IC50 (HCC4017): 2870 nM
CCN1C(=O)N(c2c(F)c(OC)cc(OC)c2F)Cc2cnc3[nH]c(CN4CCOCC4)cc3c21 — IC50 (NCI-H716; ATP luminescence; 96 h): 1.71 nM
CCN(CC)CCCC(C)Nc1cnc(C(=O)Nc2cc(F)cc3cccnc23)cn1 (centres unmarked) — IC50 (Pan02; MTT): 4300 nM
NCCCOc1cc(NC(=O)c2cc(OCc3c[nH]nn3)cc(C(=O)Nc3cc(OCCCN)c4ccccc4n3)n2)nc2ccccc12 — IC50 (HT-1080; ATP luminescence; 72 h): 35200 nM
CC(C)C[C@H](NC(=O)[C@H](Cc1ccccc1)NC(=O)c1cnccn1)B(O)O — IC50 (HT-1080; ATP luminescence): 13 nM
O=C1Nc2ccccc2C1=Cc1cc2ccc(Cl)cc2nc1Cl — IC50 (CHO; MTT; 72 h): 39200 nM
CCCCCCCCCCCC(=O)Oc1c(C)c(O)c(C(=O)/C=C/c2ccccc2)c(OC)c1C — IC50 (SH-SY5Y; SRB; 72 h): > 50000 nM
CC[C@H]1CN2CCc3cc(OC)c(OC)cc3[C@@H]2C[C@@H]1C[C@H]1NCCc2cc(OC)c(OC)cc21 — IC50 (CHO; MTT): 250 nM
COc1c(C)c(OS(=O)(=O)c2ccc3ccccc3c2)c(C)c(OS(=O)(=O)c2ccc3ccccc3c2)c1C(=O)/C=C/c1ccccc1 — IC50 (SH-SY5Y; SRB; 72 h): > 50000 nM
O=C(Nc1cccc(CO)c1)c1c[nH]c2ccc(Cl)cc12 — IC50 (T24; MTT): 16000 nM
CN(C)CCOc1cc(NC(=O)c2cc(Cl)cc(C(=O)Nc3cc(OCCN(C)C)c4ccccc4n3)n2)nc2ccccc12 — IC50 (HT-1080; ATP luminescence; 72 h): 2200 nM
CCN(CC)CCNC(=O)c1c(C)[nH]c(/C=C2\C(=O)Nc3ccc(F)cc32)c1C — IC50 (IEC-6; 72 h): 3060 nM
